Experimental data published in ChEMBL document CHEMBL3259614, “Design, synthesis, and structure-activity relationship studies of novel fused heterocycles-linked triazoles with good activity and water solubility” (J Med Chem, 2014).
≈ marks a conversion by molar mass, not a printed value.

Key:
Format in all cases: functional
Candida albicans [1] = test: Antimicrobial activity against Candida albicans SC5314 after 24 hrs by serial dilution method; details: SC5314, 24 h
Outline: (§1)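 Broth serial dilution MIC in 96-well plates following NCCLS/CLSI methods. Compounds were dissolved in DMSO and serially diluted in growth medium, with incubation at 35 °C. […] C. parapsilosis 22019 served as the quality-control strain in each assay.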

Candida albicans [2] = test: Antimicrobial activity against Candida albicans Y0109 after 24 hrs by serial dilution method; details: Y0109, 24 h; outline: as §1
Candida parapsilosis = test: Antimicrobial activity against Candida parapsilosis 22019 after 24 hrs by serial dilution method; details: Lodderomyces parapsilosis, 22019, 24 h; outline: as §1
Cryptococcus neoformans = test: Antimicrobial activity against Cryptococcus neoformans 32609 after 72 hrs by serial dilution method; details: Cryptococcus neoformans, 32609, 72 h; outline: as §1
Nakaseomyces glabratus = test: Antimicrobial activity against Candida glabrata 537 after 24 hrs by serial dilution method; details: Nakaseomyces glabratus, 537, 24 h; outline: as §1
Aspergillus fumigatus = test: Antimicrobial activity against Aspergillus fumigatus 7544 after 48 hrs by serial dilution method; details: Aspergillus fumigatus, 7544, 48 h; outline: as §1

MIC (Candida albicans [1]) | MIC (Candida albicans [2]) | MIC (Candida parapsilosis) | MIC (Cryptococcus neoformans) | MIC (Nakaseomyces glabratus) | MIC (Aspergillus fumigatus) | Compound
0.0625 µg/mL (≈ 0.166 µM) | 0.125 µg/mL (≈ 0.333 µM) | 0.25 µg/mL (≈ 0.666 µM) | 0.25 µg/mL (≈ 0.666 µM) | 0.5 µg/mL (≈ 1.33 µM) | 16 µg/mL (≈ 42.6 µM) | C[C@@H](N1CCn2nncc2C1)[C@](O)(Cn1cncn1)c1ccc(F)cc1F
≤ 0.0312 µg/mL | 0.0625 µg/mL (≈ 0.153 µM) | 0.125 µg/mL (≈ 0.305 µM) | ≤ 0.0625 µg/mL | 0.25 µg/mL (≈ 0.61 µM) | 8 µg/mL (≈ 19.5 µM) | C[C@@H](N1CCn2nnc(Cl)c2C1)[C@](O)(Cn1cncn1)c1ccc(F)cc1F
0.25 µg/mL (≈ 0.642 µM) | 0.5 µg/mL (≈ 1.28 µM) | 0.5 µg/mL (≈ 1.28 µM) | 4 µg/mL (≈ 10.3 µM) | 0.5 µg/mL (≈ 1.28 µM) | 16 µg/mL (≈ 41.1 µM) | Cc1nnn2c1CN([C@H](C)[C@](O)(Cn1cncn1)c1ccc(F)cc1F)CC2
0.5 µg/mL (≈ 1.12 µM) | 1 µg/mL (≈ 2.24 µM) | 1 µg/mL (≈ 2.24 µM) | 16 µg/mL (≈ 35.8 µM) | 8 µg/mL (≈ 17.9 µM) | > 16 µg/mL | C[C@@H](N1CCn2nnc(C(=O)N(C)C)c2C1)[C@](O)(Cn1cncn1)c1ccc(F)cc1F
1 µg/mL (≈ 2.21 µM) | 2 µg/mL (≈ 4.43 µM) | 4 µg/mL (≈ 8.86 µM) | 8 µg/mL (≈ 17.7 µM) | 8 µg/mL (≈ 17.7 µM) | > 16 µg/mL | C[C@@H](N1CCn2nnc(-c3ccccc3)c2C1)[C@](O)(Cn1cncn1)c1ccc(F)cc1F
2 µg/mL (≈ 4.42 µM) | 4 µg/mL (≈ 8.84 µM) | 8 µg/mL (≈ 17.7 µM) | 4 µg/mL (≈ 8.84 µM) | 8 µg/mL (≈ 17.7 µM) | 8 µg/mL (≈ 17.7 µM) | C[C@@H](N1CCn2nnc(-c3cccnc3)c2C1)[C@](O)(Cn1cncn1)c1ccc(F)cc1F
1 µg/mL (≈ 2.21 µM) | 4 µg/mL (≈ 8.84 µM) | 4 µg/mL (≈ 8.84 µM) | 16 µg/mL (≈ 35.4 µM) | 8 µg/mL (≈ 17.7 µM) | > 16 µg/mL | C[C@@H](N1CCn2nnc(-c3ccncc3)c2C1)[C@](O)(Cn1cncn1)c1ccc(F)cc1F
1 µg/mL (≈ 2.21 µM) | 2 µg/mL (≈ 4.41 µM) | 8 µg/mL (≈ 17.6 µM) | 8 µg/mL (≈ 17.6 µM) | 8 µg/mL (≈ 17.6 µM) | > 16 µg/mL | C[C@@H](N1CCn2nnc(-c3cncnc3)c2C1)[C@](O)(Cn1cncn1)c1ccc(F)cc1F
2 µg/mL (≈ 4.19 µM) | 4 µg/mL (≈ 8.38 µM) | 4 µg/mL (≈ 8.38 µM) | 16 µg/mL (≈ 33.5 µM) | 4 µg/mL (≈ 8.38 µM) | > 16 µg/mL | C[C@@H](N1CCn2nnc(-c3ccc(C#N)nc3)c2C1)[C@](O)(Cn1cncn1)c1ccc(F)cc1F
0.25 µg/mL (≈ 0.565 µM) | 0.25 µg/mL (≈ 0.565 µM) | 0.25 µg/mL (≈ 0.565 µM) | 1 µg/mL (≈ 2.26 µM) | 0.25 µg/mL (≈ 0.565 µM) | > 64 µg/mL | C[C@@H](N1CCn2cc(C(F)(F)F)nc2C1)[C@](O)(Cn1cncn1)c1ccc(F)cc1F
0.5 µg/mL (≈ 1.12 µM) | 0.5 µg/mL (≈ 1.12 µM) | 0.5 µg/mL (≈ 1.12 µM) | 2 µg/mL (≈ 4.48 µM) | 1 µg/mL (≈ 2.24 µM) | > 64 µg/mL | CCOC(=O)c1cn2c(n1)CN([C@H](C)[C@](O)(Cn1cncn1)c1ccc(F)cc1F)CC2
0.25 µg/mL (≈ 0.581 µM) | 0.125 µg/mL (≈ 0.29 µM) | 0.25 µg/mL (≈ 0.581 µM) | 0.25 µg/mL (≈ 0.581 µM) | 0.25 µg/mL (≈ 0.581 µM) | > 64 µg/mL | C[C@@H](N1CCn2cc(C(C)(C)C)nc2C1)[C@](O)(Cn1cncn1)c1ccc(F)cc1F
0.0625 µg/mL (≈ 0.13 µM) | 0.0625 µg/mL (≈ 0.13 µM) | 0.125 µg/mL (≈ 0.26 µM) | 0.125 µg/mL (≈ 0.26 µM) | 0.125 µg/mL (≈ 0.26 µM) | 32 µg/mL (≈ 66.6 µM) | COc1ccc(-c2cn3c(n2)CN([C@H](C)[C@](O)(Cn2cncn2)c2ccc(F)cc2F)CC3)cc1
0.125 µg/mL (≈ 0.267 µM) | 0.125 µg/mL (≈ 0.267 µM) | 0.125 µg/mL (≈ 0.267 µM) | 0.125 µg/mL (≈ 0.267 µM) | 0.125 µg/mL (≈ 0.267 µM) | 32 µg/mL (≈ 68.3 µM) | C[C@@H](N1CCn2cc(-c3ccc(F)cc3)nc2C1)[C@](O)(Cn1cncn1)c1ccc(F)cc1F
0.125 µg/mL (≈ 0.241 µM) | 0.25 µg/mL (≈ 0.482 µM) | 0.25 µg/mL (≈ 0.482 µM) | 0.125 µg/mL (≈ 0.241 µM) | 0.25 µg/mL (≈ 0.482 µM) | 32 µg/mL (≈ 61.7 µM) | C[C@@H](N1CCn2cc(-c3ccc(C(F)(F)F)cc3)nc2C1)[C@](O)(Cn1cncn1)c1ccc(F)cc1F
0.125 µg/mL (≈ 0.257 µM) | 0.125 µg/mL (≈ 0.257 µM) | 0.125 µg/mL (≈ 0.257 µM) | 0.125 µg/mL (≈ 0.257 µM) | 0.125 µg/mL (≈ 0.257 µM) | 32 µg/mL (≈ 65.8 µM) | C[C@@H](N1CCn2cc(-c3ccc(F)cc3F)nc2C1)[C@](O)(Cn1cncn1)c1ccc(F)cc1F
0.0625 µg/mL (≈ 0.135 µM) | 0.0625 µg/mL (≈ 0.135 µM) | 0.125 µg/mL (≈ 0.269 µM) | 0.125 µg/mL (≈ 0.269 µM) | 0.125 µg/mL (≈ 0.269 µM) | 32 µg/mL (≈ 68.9 µM) | Cc1ccc(-c2cn3c(n2)CN([C@H](C)[C@](O)(Cn2cncn2)c2ccc(F)cc2F)CC3)cc1
0.0625 µg/mL (≈ 0.13 µM) | 0.0625 µg/mL (≈ 0.13 µM) | 0.125 µg/mL (≈ 0.26 µM) | 0.0625 µg/mL (≈ 0.13 µM) | 0.125 µg/mL (≈ 0.26 µM) | 32 µg/mL (≈ 66.6 µM) | COc1cccc(-c2cn3c(n2)CN([C@H](C)[C@](O)(Cn2cncn2)c2ccc(F)cc2F)CC3)c1
0.125 µg/mL (≈ 0.267 µM) | 0.25 µg/mL (≈ 0.534 µM) | 0.125 µg/mL (≈ 0.267 µM) | 0.25 µg/mL (≈ 0.534 µM) | 0.25 µg/mL (≈ 0.534 µM) | 64 µg/mL (≈ 137 µM) | C[C@@H](N1CCn2cc(-c3cccc(F)c3)nc2C1)[C@](O)(Cn1cncn1)c1ccc(F)cc1F
0.125 µg/mL (≈ 0.241 µM) | 0.5 µg/mL (≈ 0.964 µM) | 0.125 µg/mL (≈ 0.241 µM) | 0.25 µg/mL (≈ 0.482 µM) | 0.25 µg/mL (≈ 0.482 µM) | 64 µg/mL (≈ 123 µM) | C[C@@H](N1CCn2cc(-c3cccc(C(F)(F)F)c3)nc2C1)[C@](O)(Cn1cncn1)c1ccc(F)cc1F
